Laboratory results taken from ChEMBL document CHEMBL2440008, “Identification of 2-aminooxazole amides as acyl-CoA: diacylglycerol acyltransferase 1 (DGAT1) inhibitors through scaffold hopping strategy” (Bioorg Med Chem Lett, 2013).
≈ marks a conversion by molar mass, not a printed value. One block for each molecule: values may come before it.

How the values were obtained:
[1] = molecular target: T1, Diacylglycerol O-acyltransferase 1 (Mus musculus, UniProt Q9Z2A7); test: Inhibition of mouse DGAT-1
T1 sequence (Q9Z2A7 whole entry): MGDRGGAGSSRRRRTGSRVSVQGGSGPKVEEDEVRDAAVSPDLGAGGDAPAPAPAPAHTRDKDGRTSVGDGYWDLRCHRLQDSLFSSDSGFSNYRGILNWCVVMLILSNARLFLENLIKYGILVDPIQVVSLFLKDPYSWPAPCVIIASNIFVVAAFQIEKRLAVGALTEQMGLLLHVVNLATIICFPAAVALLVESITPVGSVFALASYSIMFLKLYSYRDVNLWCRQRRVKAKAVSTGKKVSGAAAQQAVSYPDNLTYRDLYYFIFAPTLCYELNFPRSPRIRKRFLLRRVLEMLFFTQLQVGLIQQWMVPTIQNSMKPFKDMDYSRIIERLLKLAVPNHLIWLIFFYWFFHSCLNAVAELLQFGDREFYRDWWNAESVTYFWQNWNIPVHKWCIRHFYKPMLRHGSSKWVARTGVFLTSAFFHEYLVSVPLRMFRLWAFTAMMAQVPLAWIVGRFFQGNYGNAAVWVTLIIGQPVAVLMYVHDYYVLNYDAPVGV

Mus musculus [2] = test: Antidyslipidemic activity in C57BL/6J mouse postprandial triglyceridemia model assessed as reduction in plasma triglyceride level at 10 mg/kg, po treated 15 mins prior to corn oil-challenge measured after 2 hrs by colorimetric method relative to control; assay type: functional; parameters: scale not given: the % may be the effect or the level left
Method in brief: (§1)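 Male C57BL/6J mice fasted overnight; oral dose in 20% hydroxypropyl-b-cyclodextrin vehicle (vehicle alone for controls) 15 min before 0.25 mL corn oil challenge at time 0. Terminal blood taken by heart puncture under anesthesia at 2 h; plasma triglycerides measured colorimetrically by enzymatic TG reagent with absorbance read on a microplate reader, compared with vehicle-treated controls.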

hERG = hERG (Homo sapiens, UniProt Q12809); test: Inhibition of human ERG at 10 uM relative to control
Cytochrome P450 2C9 [3] = molecular target: T2, Cytochrome P450 2C9 (Homo sapiens, UniProt P11712); test: Inhibition of CYP2C9 (unknown origin) coincubated with substrate; assay type: ADME
Cytochrome P450 3A4 [4] = molecular target: T3, Cytochrome P450 3A4 (Homo sapiens, UniProt P08684); test: Inhibition of CYP3A4 (unknown origin) preincubated prior to substrate addition; assay type: ADME
[5] = Plasma protein binding (unknown origin); assay type: ADME, cell-free; settings: read-out: PPB (converted)
Cytochrome P450 2C9 [6] = molecular target: T2, Cytochrome P450 2C9; test: Inhibition of CYP2C9 (unknown origin) preincubated prior to substrate addition; assay type: ADME
Cytochrome P450 2D6 [7] = molecular target: T4, Cytochrome P450 2D6 (Homo sapiens, UniProt P10635); test: Inhibition of CYP2D6 (unknown origin) preincubated prior to substrate addition; assay type: ADME
Target sequence in this assay (P10635 whole entry): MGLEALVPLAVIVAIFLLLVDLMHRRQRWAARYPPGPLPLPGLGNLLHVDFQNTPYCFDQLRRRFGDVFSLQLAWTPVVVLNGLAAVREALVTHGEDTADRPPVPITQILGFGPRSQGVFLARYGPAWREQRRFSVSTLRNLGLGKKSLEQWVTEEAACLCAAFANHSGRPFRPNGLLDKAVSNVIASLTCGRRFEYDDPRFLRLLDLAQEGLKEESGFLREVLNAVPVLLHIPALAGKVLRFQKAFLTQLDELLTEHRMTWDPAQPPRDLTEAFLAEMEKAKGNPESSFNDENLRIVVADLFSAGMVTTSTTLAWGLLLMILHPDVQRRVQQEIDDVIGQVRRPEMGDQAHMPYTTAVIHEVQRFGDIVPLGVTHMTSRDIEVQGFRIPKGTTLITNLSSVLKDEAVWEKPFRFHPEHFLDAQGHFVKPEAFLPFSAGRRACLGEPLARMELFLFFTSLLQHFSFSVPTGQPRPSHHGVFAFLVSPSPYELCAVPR

[8] = AUC in po dosed rat; assay type: ADME, organism-based; settings: plasma
Cytochrome P450 2D6 [9] = molecular target: T4, Cytochrome P450 2D6; test: Inhibition of CYP2D6 (unknown origin) coincubated with substrate
Target sequence in this assay (P10635 whole entry, looked up): as the sequence (P10635 whole entry) above

[10] = Solubility of the compound; assay type: physicochemical
[11] = Clearance in human hepatocytes measured per 10^6 cells; assay type: ADME, cell-based, Hepatocyte; settings: read-out: CLH
Cytochrome P450 3A4 [12] = molecular target: T3, Cytochrome P450 3A4; test: Inhibition of CYP3A4 (unknown origin) coincubated with substrate; assay type: ADME
Mus musculus [13] = test: Antidyslipidemic activity in C57BL/6J mouse postprandial triglyceridemia model assessed as reduction in plasma triglyceride level at 3 mg/kg, po treated 15 mins prior to corn oil-challenge measured after 2 hrs by colorimetric method relative to control; assay type: functional; parameters: scale not given: the % may be the effect or the level left; method in brief: as §1

T3 sequence (P08684 whole entry): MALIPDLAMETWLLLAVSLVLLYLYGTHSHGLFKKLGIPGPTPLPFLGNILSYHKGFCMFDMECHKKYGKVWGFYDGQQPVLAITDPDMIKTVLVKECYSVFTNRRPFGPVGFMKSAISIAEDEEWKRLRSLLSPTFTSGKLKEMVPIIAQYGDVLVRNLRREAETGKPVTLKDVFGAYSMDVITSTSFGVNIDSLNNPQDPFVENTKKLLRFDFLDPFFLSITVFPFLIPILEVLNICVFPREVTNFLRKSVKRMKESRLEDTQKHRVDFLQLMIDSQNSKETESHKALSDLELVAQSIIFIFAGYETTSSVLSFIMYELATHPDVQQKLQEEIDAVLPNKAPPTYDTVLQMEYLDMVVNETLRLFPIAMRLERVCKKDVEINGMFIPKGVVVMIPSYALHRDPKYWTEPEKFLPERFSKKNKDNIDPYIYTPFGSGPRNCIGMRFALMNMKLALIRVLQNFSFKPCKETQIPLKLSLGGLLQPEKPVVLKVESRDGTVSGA
T2 sequence (P11712 whole entry): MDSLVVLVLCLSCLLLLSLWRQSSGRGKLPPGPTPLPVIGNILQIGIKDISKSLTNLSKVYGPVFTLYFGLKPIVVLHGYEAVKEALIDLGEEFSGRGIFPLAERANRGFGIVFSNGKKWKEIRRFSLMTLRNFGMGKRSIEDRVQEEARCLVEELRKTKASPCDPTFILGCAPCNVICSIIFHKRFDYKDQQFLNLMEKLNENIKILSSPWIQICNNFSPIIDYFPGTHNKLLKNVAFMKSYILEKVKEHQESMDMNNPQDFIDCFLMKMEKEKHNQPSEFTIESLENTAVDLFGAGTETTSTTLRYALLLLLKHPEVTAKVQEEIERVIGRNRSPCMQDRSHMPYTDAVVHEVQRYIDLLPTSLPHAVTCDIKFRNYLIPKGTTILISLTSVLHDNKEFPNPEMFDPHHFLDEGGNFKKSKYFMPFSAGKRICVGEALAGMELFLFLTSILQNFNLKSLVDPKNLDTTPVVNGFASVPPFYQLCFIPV
Sequence of hERG (Q12809 whole entry): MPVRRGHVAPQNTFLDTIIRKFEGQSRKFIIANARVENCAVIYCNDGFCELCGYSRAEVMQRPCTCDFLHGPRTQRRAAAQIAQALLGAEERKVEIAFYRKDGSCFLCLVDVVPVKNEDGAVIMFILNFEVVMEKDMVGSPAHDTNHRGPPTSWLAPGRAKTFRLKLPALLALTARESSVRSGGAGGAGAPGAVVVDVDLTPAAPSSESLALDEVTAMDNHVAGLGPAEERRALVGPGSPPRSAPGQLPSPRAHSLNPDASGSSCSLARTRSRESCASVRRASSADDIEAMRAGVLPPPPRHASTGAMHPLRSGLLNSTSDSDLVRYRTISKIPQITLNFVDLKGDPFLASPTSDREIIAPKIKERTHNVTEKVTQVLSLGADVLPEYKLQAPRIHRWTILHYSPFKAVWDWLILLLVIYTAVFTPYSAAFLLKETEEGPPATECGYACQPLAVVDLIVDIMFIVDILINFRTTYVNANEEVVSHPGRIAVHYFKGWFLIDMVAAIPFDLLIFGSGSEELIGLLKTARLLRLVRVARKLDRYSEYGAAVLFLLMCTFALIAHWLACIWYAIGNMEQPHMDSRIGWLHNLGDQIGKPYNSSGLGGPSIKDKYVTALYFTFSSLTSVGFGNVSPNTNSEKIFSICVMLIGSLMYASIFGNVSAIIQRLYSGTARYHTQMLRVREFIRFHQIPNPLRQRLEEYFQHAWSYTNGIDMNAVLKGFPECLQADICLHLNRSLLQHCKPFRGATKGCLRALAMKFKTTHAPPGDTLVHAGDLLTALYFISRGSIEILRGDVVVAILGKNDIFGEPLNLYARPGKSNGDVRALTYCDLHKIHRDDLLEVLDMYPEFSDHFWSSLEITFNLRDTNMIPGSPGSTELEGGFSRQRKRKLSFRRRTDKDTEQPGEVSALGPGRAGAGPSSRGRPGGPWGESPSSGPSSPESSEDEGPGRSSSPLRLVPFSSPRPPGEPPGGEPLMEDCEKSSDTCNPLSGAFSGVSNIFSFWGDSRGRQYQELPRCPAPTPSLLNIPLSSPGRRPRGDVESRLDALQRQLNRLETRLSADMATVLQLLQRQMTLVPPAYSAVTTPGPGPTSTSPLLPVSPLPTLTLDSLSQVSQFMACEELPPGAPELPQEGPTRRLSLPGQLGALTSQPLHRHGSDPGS

SMILES: CC(C)OC(=O)N1CCN(c2ccc(NC(=O)c3oc(N4CCCCC4)nc3C(F)(F)F)cn2)CC1
Activity (Mus musculus [2]): -12% | inhibition at 10 µM (hERG): 40% | IC50 (Cytochrome P450 2C9 [3]): > 20 µM | IC50 (Cytochrome P450 3A4 [4]): > 20 µM | fraction unbound [5]: 0.004 | IC50 (Cytochrome P450 2C9 [6]): > 20 µM | IC50 (Cytochrome P450 2D6 [7]): > 20 µM | AUC [8]: 69 µM·h | IC50 (Cytochrome P450 2D6 [9]): > 20 µM | solubility [10]: 100 µM (≈ 51.1 µg/mL) | hepatocyte CLint [11]: 24.2 µL/min/1e6 cells | IC50 [1]: 1.2 µM | IC50 (Cytochrome P450 3A4 [12]): > 20 µM

SMILES: COCCN(C)c1ccc(NC(=O)c2oc(-c3ccccc3)nc2C(F)(F)F)cn1
AUC [8]: 12.7 µM·h | IC50 [1]: 2.85 µM

SMILES: O=C(Nc1ccc(N2CCN(C(=O)OC3CCCC3)CC2)nc1)c1oc(N2CCCCC2)nc1C(F)(F)F
Activity (Mus musculus [2]): -27%

The next lines start with results.

IC50 [1]: 2.27 µM
SMILES: O=C(Nc1ccc(N2CCN(c3ncccc3Cl)CC2)nc1)c1oc(N2CCCCC2)nc1C(F)(F)F

IC50 [1]: 1.39 µM
SMILES: O=C(Nc1ccc(N2CCN(C(=O)Oc3ccccc3Cl)CC2)nc1)c1oc(N2CCCCC2)nc1C(F)(F)F

IC50 [1]: 0.134 µM
SMILES: O=C(Nc1ccc(N2CCCN(C(=O)Nc3ccccc3Cl)CC2)nc1)c1oc(N2CCCCC2)nc1C(F)(F)F

IC50 (Cytochrome P450 2C9 [3]): 6.4 µM | IC50 (Cytochrome P450 3A4 [4]): 5 µM | fraction unbound [5]: 0.001 | IC50 (Cytochrome P450 2C9 [6]): 9.7 µM | IC50 (Cytochrome P450 2D6 [7]): > 20 µM | AUC [8]: 25 µM·h | IC50 (Cytochrome P450 2D6 [9]): > 20 µM | solubility [10]: 10 µM (≈ 5.78 µg/mL) | hepatocyte CLint [11]: 16.9 µL/min/1e6 cells | IC50 [1]: 0.026 µM | IC50 (Cytochrome P450 3A4 [12]): > 20 µM
SMILES: O=C(Nc1ccc(N2CCN(C(=O)Nc3ccccc3Cl)CC2)nc1)c1oc(N2CCCCC2)nc1C(F)(F)F
Activity (Mus musculus [2]): -63% | Activity (Mus musculus [13]): -28%
